Measurements taken from ChEMBL document CHEMBL5608194, “Novel neuroprotective 5,6-dihydropyrido[2',1':2,3]imidazo[4,5-c]quinoline derivatives acting through cholinesterase inhibition and CB2 signaling modulation” (Eur J Med Chem, 2024).
Activity calls are given as the source filed them. The calls are words filed in the database; no cut-off is given here.

Tests used:
SH-SY5Y [1] = test: Inhibition of MPP+ induced mitochondrial superoxide radical production in human SH-SY5Y cells at 10 uM incubated for 24 hrs by MitoSOX staining based microplate reader assay (reference value: 100%); format: functional
Summary of the method: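 Neuron-like SH-SY5Y (20 000 cells/well) co-treated with 5 mM MPP+ and compound for 24 h; plates centrifuged, medium replaced by 5 μM MitoSOX in HBSS, 30 min at 37 °C, fluorescence 500/580 nm; MPP+ signal set to 100 %; triplicates on at least four independent days.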

SH-SY5Y [2] = test: Cytotoxicity against human SH-SY5Y cells assessed as cell death at 10 uM incubated for 72 hrs by propidium iodide staining based fluorescence assay; format: toxicity
Summary of the method: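 SH-SY5Y differentiated to neuron-like phenotype with 10 μM all-trans retinoic acid for 48 h, 20 000 cells/well. Compounds from DMSO stocks (DMSO ≤0.5 %) added, then 72 h exposure. Control wells lysed with 1 % Triton X-100 for 1 min, then all wells stained with propidium iodide for fluorescence read-out. Dead-cell proportion expressed relative to Triton X-100-treated control.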

SH-SY5Y [3] = test: Neuroprotective activity against ATRA-differentiated and 3-NPA induced cell death in human SH-SY5Y cells assessed as cell death at 0.1 uM incubated for 48 hrs by propidium iodide staining based fluorescence assay (reference value: 100%); format: functional
Summary of the method: (§1)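 ATRA-differentiated SH-SY5Y co-treated with compound and 20 mM 3-nitropropionic acid for 48 h; cell death by propidium iodide fluorescence, 3-NPA-treated signal set to 100 %.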

SH-SY5Y [4] = test: Neuroprotective activity against ATRA-differentiated and 3-NPA induced cell death in human SH-SY5Y cells assessed as cell death at 1 uM incubated for 48 hrs by propidium iodide staining based fluorescence assay (reference value: 100%); format: functional; summary of the method: as §1
SH-SY5Y [5] = test: Neuroprotective activity against ATRA-differentiated and 3-NPA induced cell death in human SH-SY5Y cells assessed as cell death at 10 uM incubated for 48 hrs by propidium iodide staining based fluorescence assay (reference value: 100%); format: functional; summary of the method: as §1
SH-SY5Y [6] = test: Neuroprotective activity against ATRA-differentiated and MPP+ induced cell death in human SH-SY5Y cells assessed as cell death at 0.1 uM incubated for 24 hrs by propidium iodide staining based fluorescence assay (reference value: 100%); format: functional
Summary of the method: (§2)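 ATRA-differentiated SH-SY5Y co-treated with compound and 5 mM MPP+ for 24 h; cell death by propidium iodide fluorescence, MPP+-treated signal set to 100 %.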

SH-SY5Y [7] = test: Neuroprotective activity against ATRA-differentiated and MPP+ induced cell death in human SH-SY5Y cells assessed as cell death at 1 uM incubated for 24 hrs by propidium iodide staining based fluorescence assay (reference value: 100%); format: functional; summary of the method: as §2
SH-SY5Y [8] = test: Neuroprotective activity against ATRA-differentiated and MPP+ induced cell death in human SH-SY5Y cells assessed as cell death at 10 uM incubated for 24 hrs by propidium iodide staining based fluorescence assay (reference value: 100%); format: functional; summary of the method: as §2
SH-SY5Y [9] = test: Neuroprotective activity against ATRA-differentiated and MPP+ induced cell death in human SH-SY5Y cells assessed as cell death at 10 uM by LDH release assay (reference value: 100%); format: functional
Summary of the method: (§3)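 ATRA-differentiated SH-SY5Y co-treated with 5 mM MPP+ and compound; cell death by commercial LDH release kit; MPP+ value set to 100 %; triplicates on at least three independent days.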

SH-SY5Y [10] = test: Neuroprotective activity against ATRA-differentiated and MPP+ induced cell death in human SH-SY5Y cells assessed as cell death at 1 uM by LDH release assay (reference value: 100%); format: functional; summary of the method: as §3
SH-SY5Y [11] = test: Neuroprotective activity against MPP+ induced cell death in human SH-SY5Y cells assessed as cell death at 10 uM by YOPRO-1 staining based assay; format: functional
Summary of the method: (§4)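 Neuron-like SH-SY5Y co-treated with compound and 5 mM MPP+ for 24 h; centrifuged at 500 × g, medium replaced by 1 μM YO-PRO1 in PBS for 15 min at room temperature; fluorescence 488/530 nm; MPP+ signal set to 100 %; triplicates on at least three independent days.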

SH-SY5Y [12] = test: Neuroprotective activity against MPP+ induced cell death in human SH-SY5Y cells assessed as cell death at 1 uM by YOPRO-1 staining based assay; format: functional; summary of the method: as §4
SH-SY5Y [13] = test: Neuroprotective activity against MPP+ induced cell death in human SH-SY5Y cells assessed as cell death at 1 uM incubated for 24 hrs by Cas-3, 7 staining based assay; format: functional
Summary of the method: (§5)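 Caspase-3/7 activation with Ac-DEVD-AFC substrate after 24 h co-treatment of neuron-like SH-SY5Y with compound and 5 mM MPP+; MPP+ signal set to 100 %; triplicates on at least three independent days.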

SH-SY5Y [14] = test: Neuroprotective activity against MPP+ induced cell death in human SH-SY5Y cells assessed as cell death at 10 uM incubated for 24 hrs by Cas-3, 7 staining based assay; format: functional; summary of the method: as §5
SH-SY5Y [15] = test: Inhibition of MPP+ induced superoxide radical production in human SH-SY5Y cells at 10 uM incubated for 24 hrs by microplate reader assay (reference value: 100%); format: functional
Summary of the method: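 Neuron-like SH-SY5Y co-treated with 5 mM MPP+ and compound for 24 h; centrifuged at 500 × g, medium replaced with 10 μM dihydroethidium in PBS for 30 min, fluorescence 500/580 nm; MPP+ signal set to 100 %; triplicates on at least four independent days.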

SH-SY5Y [16] = test: Inhibition of MPP+ induced superoxide radical production in ATRA-differentiated human SH-SY5Y cells at 1 uM incubated for 24 hrs by MitoSOX staining based confocal laser scanning microscopy; format: functional, cell-based
Summary of the method: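 50 000 cells seeded on chamber slides, ATRA-differentiated, co-treated with 5 mM MPP+ and compound for 24 h, then stained with MitoSOX and imaged by confocal laser-scanning microscopy (63× objective).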

SH-SY5Y [17] = test: Inhibition of MPP+ induced mitochondrial depolarization in human SH-SY5Y cells at 1 uM incubated for 2 hrs by JC10 staining based confocal laser scanning microscopy; format: functional
Summary of the method: (§6)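 ATRA-differentiated SH-SY5Y co-treated with 5 mM MPP+ and compound for 2 h; mitochondrial membrane potential by JC10 ratiometric red/green signal (plate) and confocal imaging of JC10-stained cells (50 000 cells/well slides); DMSO control set to 100 %; triplicates on three independent days.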

Acetylcholinesterase = Acetylcholinesterase (Electrophorus electricus, UniProt O42275); test: Inhibition of electric eel AChE using acetylthiocholine as substrate by Ellman's method
Cholinesterase = Cholinesterase (Equus caballus, UniProt P81908); test: Inhibition of equine serum BChE using butyrylthiocholine as substrate by Ellman's method
Summary of the method: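 Equine serum BChE (0.2 U/mL final) with 40 μM butyrylthiocholine and 100 μM DTNB, modified Ellman spectrophotometry; compounds from DMSO diluted in water, five inhibitor concentrations; IC50 from regression of v0/vi versus inhibitor concentration; triplicate.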

[18] = Selectivity index, ratio of IC50 for electric eel AChE to IC50 for equine serum BChE
Summary of the method: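 Ratio of IC50 values from modified Ellman spectrophotometric assays with electric eel AChE and equine serum BChE. Each used enzyme at 0.2 U/mL final, acetylthiocholine or butyrylthiocholine at 40 μM, and DTNB at 100 μM. Inhibitors were dissolved in DMSO, diluted in water, and tested at five concentrations in triplicate. IC50 came from regression of v0/vi against inhibitor concentration.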

SH-SY5Y [19] = test: Neuroprotective activity against MPP+ induced cell death in human SH-SY5Y cells assessed as decrease in PARP1 cleavage at 1 to 10 uM incubated for 24 hrs by immunoblotting analysis; format: functional, cell-based; conditions: dose 1-10 µM
SH-SY5Y [20] = test: Inhibition of MPP+ induced mitochondrial depolarization in human SH-SY5Y cells at 0.1 to 1 uM incubated for 2 hrs by JC10 staining based confocal laser scanning microscopy; format: functional, cell-based; conditions: dose 0.1-1 µM; summary of the method: as §6
SH-SY5Y [21] = test: Inhibition of MPP+ induced Akt phosphorylation at Ser473 residues in human SH-SY5Y cells at 1 to 10 uM incubated for 24 hrs by Western blotting analysis; format: cell-based; conditions: dose 1-10 µM
Summary of the method: (§7)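 ATRA-differentiated neuron-like SH-SY5Y co-treated with 5 mM MPP+ and compound for 24 h, lysed in RIPA buffer, SDS-PAGE, transfer to nitrocellulose, immunoblot for p-Akt (Ser473) and ERK1/2; HSP90 and β-actin loading controls; ECL chemiluminescence imaged by CCD camera.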

[22] = target: Mitogen-activated protein kinase; ERK1/ERK2 (Homo sapiens) (UniProt P27361+P28482); test: Inhibition of MPP+ induced ERK1/2 phosphorylation in human SH-SY5Y cells at 10 uM incubated for 24 hrs by Western blotting analysis; format: cell-based; summary of the method: as §7
Chain of Mitogen-activated protein kinase; ERK1/ERK2 (Homo sapiens) (P27361 whole entry, looked up): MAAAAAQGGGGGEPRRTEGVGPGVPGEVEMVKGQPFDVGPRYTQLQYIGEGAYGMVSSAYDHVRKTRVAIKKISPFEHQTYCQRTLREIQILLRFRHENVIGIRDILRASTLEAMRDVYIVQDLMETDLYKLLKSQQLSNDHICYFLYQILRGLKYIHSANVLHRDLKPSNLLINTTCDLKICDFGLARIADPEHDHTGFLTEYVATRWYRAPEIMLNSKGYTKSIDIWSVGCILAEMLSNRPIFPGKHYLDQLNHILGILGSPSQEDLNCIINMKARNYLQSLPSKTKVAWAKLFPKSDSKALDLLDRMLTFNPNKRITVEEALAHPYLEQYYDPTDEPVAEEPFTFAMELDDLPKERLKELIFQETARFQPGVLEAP
Chain of Mitogen-activated protein kinase; ERK1/ERK2 (Homo sapiens) (P28482 whole entry, looked up): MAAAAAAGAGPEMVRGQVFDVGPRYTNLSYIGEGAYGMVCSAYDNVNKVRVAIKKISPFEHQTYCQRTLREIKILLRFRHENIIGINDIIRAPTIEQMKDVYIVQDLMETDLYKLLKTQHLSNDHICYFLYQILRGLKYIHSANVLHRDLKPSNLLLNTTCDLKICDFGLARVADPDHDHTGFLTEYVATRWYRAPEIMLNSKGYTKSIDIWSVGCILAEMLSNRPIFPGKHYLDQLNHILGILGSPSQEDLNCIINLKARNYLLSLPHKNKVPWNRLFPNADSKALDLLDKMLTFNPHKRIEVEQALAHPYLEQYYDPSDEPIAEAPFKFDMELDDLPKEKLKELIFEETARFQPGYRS

Chain of Cholinesterase (P81908 whole entry): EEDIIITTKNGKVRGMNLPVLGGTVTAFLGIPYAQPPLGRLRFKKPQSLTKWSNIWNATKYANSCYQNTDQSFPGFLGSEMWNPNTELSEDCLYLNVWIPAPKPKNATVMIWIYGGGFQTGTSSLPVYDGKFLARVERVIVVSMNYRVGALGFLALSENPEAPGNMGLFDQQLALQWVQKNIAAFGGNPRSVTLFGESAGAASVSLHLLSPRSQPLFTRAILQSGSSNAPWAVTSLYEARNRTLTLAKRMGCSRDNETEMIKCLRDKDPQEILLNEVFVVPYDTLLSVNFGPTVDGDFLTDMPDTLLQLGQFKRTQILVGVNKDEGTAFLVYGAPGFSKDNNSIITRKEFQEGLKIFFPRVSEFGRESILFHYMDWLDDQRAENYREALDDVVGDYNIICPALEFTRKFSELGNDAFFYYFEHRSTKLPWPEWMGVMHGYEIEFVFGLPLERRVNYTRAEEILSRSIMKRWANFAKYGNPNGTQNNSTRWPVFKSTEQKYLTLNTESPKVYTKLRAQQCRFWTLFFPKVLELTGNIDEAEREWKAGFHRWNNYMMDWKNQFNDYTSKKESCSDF
Chain of Acetylcholinesterase (O42275 whole entry): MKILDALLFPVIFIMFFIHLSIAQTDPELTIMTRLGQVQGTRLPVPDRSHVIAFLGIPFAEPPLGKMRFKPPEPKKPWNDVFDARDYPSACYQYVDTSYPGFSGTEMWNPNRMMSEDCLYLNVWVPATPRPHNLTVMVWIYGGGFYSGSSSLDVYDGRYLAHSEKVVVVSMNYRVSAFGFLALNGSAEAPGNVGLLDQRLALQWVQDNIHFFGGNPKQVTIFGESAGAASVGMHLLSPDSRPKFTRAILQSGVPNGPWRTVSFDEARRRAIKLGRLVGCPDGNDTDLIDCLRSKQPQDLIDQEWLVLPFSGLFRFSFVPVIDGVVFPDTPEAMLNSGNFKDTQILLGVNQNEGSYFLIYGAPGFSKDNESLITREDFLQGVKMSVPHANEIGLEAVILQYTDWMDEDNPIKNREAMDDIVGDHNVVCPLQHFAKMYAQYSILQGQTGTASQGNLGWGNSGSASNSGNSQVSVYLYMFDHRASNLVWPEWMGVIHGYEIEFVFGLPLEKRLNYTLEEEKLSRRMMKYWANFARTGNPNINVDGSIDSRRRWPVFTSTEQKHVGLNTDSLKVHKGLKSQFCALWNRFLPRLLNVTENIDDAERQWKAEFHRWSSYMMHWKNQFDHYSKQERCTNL

Row | Compound | inhibition at 10 µM (SH-SY5Y [1]) | Activity (SH-SY5Y [2]) | Activity (SH-SY5Y [3]) | Activity (SH-SY5Y [4]) | Activity (SH-SY5Y [5]) | Activity (SH-SY5Y [6]) | Activity (SH-SY5Y [7]) | Activity (SH-SY5Y [8]) | Activity (SH-SY5Y [9]) | Activity (SH-SY5Y [11]) | inhibition at 10 µM (SH-SY5Y [15]) | IC50 (Acetylcholinesterase) | IC50 (Cholinesterase) | Ratio IC50 [18] | further results
1 | Brc1ccc2nc3c(n2c1)C1(CCCC1)Nc1ccccc1-3 | 41.3% | 12.2% | 78.4% | 63.9% | 59.7% | 66.4% | 31.8% | 27.5% | 51.9% | 43.5% | 52.2% | 27 µM | 10.7 µM | 2.51 | Activity (SH-SY5Y [10]): 58.5%; Activity (SH-SY5Y [12]): 47.3%; Activity (SH-SY5Y [13]): 49.4%; Activity (SH-SY5Y [14]): 72.6%; inhibition (SH-SY5Y [16]): Active; inhibition at 1 µM (SH-SY5Y [17]): 78.5%
2 | O=c1c2ccccc2[se]n1-c1ccccc1 [EBSELEN] | 63.3% | 18.3% | 118.7% | 112% | 132.9% | 99.5% | 80% | 27.5% | 59.2% | 53.4% | 57.1% | 12.7 µM | 12.1 µM | 1.05 | Activity (SH-SY5Y [19]): Active; inhibition (SH-SY5Y [20]): inactive; inhibition (SH-SY5Y [21]): inactive; inhibition [22]: inactive
